Here are results for 23 compounds from ChEMBL document CHEMBL1649378, “Synthesis and biological evaluation of new derivatives of 2-substituted 4-hydroxybutanamides as GABA uptake inhibitors” (Eur J Med Chem, 2011).

Test [1] concerns the target Sodium- and chloride-dependent GABA transporter 1 (Mus musculus) (UniProt P31648). Put plainly: Remaining NO711 binding to mouse GAT1 by MS-binding assay.
The target is the same in test [2]. The experiment in a line: Inhibition of [3H]GABA uptake at GAT1 expressed in HEK cells. The arrangement: inhibition: concentration or dose not given beside the values. The conditions noted are these: HEK293; for inhibition: concentration not given here.
For test [3], the system named is Sodium- and chloride-dependent GABA transporter 2 (Mus musculus). Put plainly: Inhibition of [3H]GABA uptake at GAT2 expressed in HEK cells. Details: inhibition: concentration or dose not given beside the values. The conditions noted are these: HEK293; for inhibition: concentration not given here.
Test [4] concerns the target Sodium- and chloride-dependent GABA transporter 1 (Mus musculus) (UniProt P31648). Put plainly: Inhibition of NO711 binding to mouse GAT1 by MS-binding assay. The arrangement: inhibition: concentration or dose not given beside the values. The following applies: for inhibition: concentration not given here. In outline: (§1)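 Binding assay on murine GAT1 with unlabelled NO711 as marker, quantified by LC-MS/MS on a triple quadrupole instrument. Compounds were first screened at 100 μM. Those cutting NO711 binding by at least 50% were rated active and then given pKi values.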

For test [5], the system named is Sodium- and chloride-dependent GABA transporter 2 (Mus musculus). Put plainly: Inhibition of [3H]GABA uptake at GAT2 expressed in HEK cells at 100 uM. The following applies: HEK293.
Test [6] has as its system Sodium- and chloride-dependent GABA transporter 3 (Mus musculus). The experiment in a line: Inhibition of [3H]GABA uptake at GAT3 expressed in HEK cells at 100 uM. The following applies: HEK293.
A further test has as its system HEK293. Put plainly: Inhibition of [3H]GABA uptake at GAT4 expressed in HEK cells at 100 uM. The format is cell-based. In outline:
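[³H]GABA uptake measured in HEK cells stably transfected with the individual murine GABA transporter subtypes GAT1–GAT4. Compounds were first screened at 100 μM, and results are given as % remaining GABA uptake (means). Those cutting uptake by at least 50% were rated active and then given pIC50 values.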

For test [7], the target named is Sodium- and chloride-dependent GABA transporter 1 (Mus musculus) (UniProt P31648). The experiment in a line: Inhibition of [3H]GABA uptake at GAT1 expressed in HEK cells at 100 uM. The following applies: HEK293.
For test [8] the target is unchanged. Put plainly: Inhibition of NO711 binding to mouse GAT1 at 100 uM by MS-binding assay. In outline:
as §1

The term pIC50 denotes the negative decadic logarithm of the IC50, by convention in mol/L. Broadly, the pKi is −log10 of the Ki, conventionally taken in molar units. The term inhibition denotes the relative decrease from the control value, in per cent.

Regarding `O=C(NCc1ccccc1Cl)C(CCO)N1CCN(C(c2ccc(F)cc2)c2ccc(F)cc2)CC1` (racemic), the remaining binding in test [1] was 93%. For the same compound, the figures for the negative-log IC50 (pIC50) in test [2] and in test [3] were 4.2 and 4.17, respectively.
The compound `O=C(NCc1ccc(Cl)cc1)C(CCO)N1CCN(C(c2ccccc2)c2ccccc2)CC1` (racemic) yielded a pKi in test [4] of 4.33. Besides, the values for the pIC50 in [2] and in test [3] were 4.88 and 4.56, respectively.
On to `O=C(NCc1ccccc1F)C(CCO)N1CCN(C(c2ccc(F)cc2)c2ccc(F)cc2)CC1` (racemic), for which the remaining binding in test [1] amounted to 92%. In addition, the figures for the inhibition in test [2] and in [3] were 97% and 65%, respectively.
As to `NC(=O)C(CCO)N1CCNCC1` (racemic), the inhibition in test [2] turned out to be 84%; in [3], 110%.
As for `O=C(NCc1ccc(Cl)cc1)C(CCO)N1CCN(C(c2ccc(F)cc2)c2ccc(F)cc2)CC1` (racemic), the remaining binding in test [1] amounted to 102%. In addition, the figures for the pIC50 in [2] and in test [3] were 4.14 and 4.35, respectively.
Regarding `COc1ccc(CNC(=O)C(CCO)N2CCN(C(c3ccccc3)c3ccccc3)CC2)cc1` (racemic), the inhibition in [5] was found to be 78%; in [6], 61%.
On to `O=C(NCc1ccc(F)cc1)C(CCO)N1CCN(C(c2ccc(F)cc2)c2ccc(F)cc2)CC1` (racemic), for which, in [1], the remaining binding was found to be 75%. Further, the pIC50 was determined as 4.03 in test [2] and 4.13 in [3].
Consider `O=C(NCc1ccc(Cl)cc1)C(CCO)N1CCNCC1` (racemic), for which the inhibition in [2] worked out at 79%; in [3], 98%.
`O=C(NCc1ccccc1)C(CCO)N1CCN(C(c2ccccc2)c2ccccc2)CC1` (racemic) yielded a pKi in test [4] of 4.96. Also, the pIC50 in [2] was found to be 4.66; in test [3], 4.47. Besides, the values for the inhibition (with HEK293; in test [6]) were 54% and 46%, respectively.
Consider `COc1ccc(CNC(=O)C(CCO)N2CCN(C(c3ccc(F)cc3)c3ccc(F)cc3)CC2)cc1` (racemic), for which the results for the inhibition in test [4], in test [2] and in test [3] were 101%, 93% and 65%, respectively.
Turning to `O=C(NCc1ccc(F)cc1)C(CCO)N1CCN(C(c2ccccc2)c2ccccc2)CC1` (racemic), the inhibition in [5] worked out at 52%. The compound further displayed a negative-log Ki (pKi) in [4] of 4.82. Besides, the negative logarithm of the IC50 (pIC50) in [2] amounted to 4.84.
Turning to `NC(=O)C(CCO)N1CCN(C(c2ccccc2)c2ccccc2)CC1` (racemic), the remaining binding in [1] is 98%. Further, in test [6], the inhibition is 83%.
For `O=C(NCc1ccccc1)C(CCO)N1CCC(Cc2ccccc2)CC1` (racemic), the inhibition in [4] was determined as 86%; in [2], 75%; in test [3] it was 49%.
With `O=C(NCc1ccccc1Cl)C(CCO)N1CCN(C(c2ccccc2)c2ccccc2)CC1` (racemic), the inhibition is 83% in test [7], 72% in test [5] and 73% in test [6].
In the case of `O=C(NCc1ccccc1)C(CCO)N1CCN(C(c2ccc(F)cc2)c2ccc(F)cc2)CC1` (racemic), the remaining binding in [1] amounted to 63%. Moreover, the negative logarithm of the IC50 (pIC50) in [2] came to 4.19; in test [3], 4.33.
As to `Cc1ccc(CNC(=O)C(CCO)N2CCN(C(c3ccccc3)c3ccccc3)CC2)cc1` (racemic), the remaining binding in test [1] was determined as 61%.
Turning to `Cc1ccc(CNC(=O)C(CCO)N2CCN(C(c3ccc(F)cc3)c3ccc(F)cc3)CC2)cc1` (racemic), the remaining binding in [1] is 92%. The pIC50 came out at 4.23 in test [2] and 4.44 in test [3].
As for `O=C(NCc1ccccc1)C(CCO)N1CCOCC1` (racemic), the inhibition in test [4] came to 95%; in [2], 113%; in test [3], 98%.
Turning to `O=C(NCCc1ccccc1)C(CCO)N1CCN(C(c2ccccc2)c2ccccc2)CC1` (racemic), the inhibition worked out at 93% in test [5] and 80% in test [6].
Take `O=C(NCc1ccccc1F)C(CCO)N1CCN(C(c2ccccc2)c2ccccc2)CC1` (racemic): in test [8], the inhibition worked out at 55%. The pIC50 in test [2] is 4.48; in test [3] it was 4.33.
As for `O=C(NCCc1ccccc1)C(CCO)N1CCN(C(c2ccc(F)cc2)c2ccc(F)cc2)CC1` (racemic), the inhibition turned out to be 98% in test [4] and 69% in [2]. Also, the pIC50 in test [3] came out at 4.43.
Take `O=C(NCc1ccccc1)C(CCO)N1CCNCC1` (racemic): the inhibition was 76% in test [4], 63% in test [2] and 98% in test [3].
As to `NC(=O)C(CCO)N1CCN(C(c2ccc(F)cc2)c2ccc(F)cc2)CC1` (racemic), the inhibition is 106% in test [4], 66% in [2] and 84% in test [3].
